Assay outcomes: PubChem BioAssay, Broad Institute
FN deposit inh = fibronectin deposition inhibition; AH1F fibroblasts, Alexa488-fibronectin deposition fluorescence, overnight; inhibition, % at 12.6 µM; 350,000 tested, 0.086% active; AID 743247;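 active means mean inhibition across replicates of 30% or more, regardless of how many single replicates reach that level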;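 further: positive control wells lacked labelled fibronectin entirely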
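Material: AH1F fibroblast monolayer depositing Alexa488-labelled fibronectin into matrix / Amount: 10000 AH1F cells per well / Signal: fluorescence 485/525 nm / Medium: DMEM, 2% serum / Compound: single dose, pinned / Incubation: 1 h cell adhesion before compound, then overnight fibronectin incubation / Reagent: Alexa488-FN, 24 nM final / Read-out: inhibition of fibronectin deposition signal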
Ecoli rRNA inh = inhibits bacterial ribosomal RNA function over humanized ribosomes | 350,000 tested, 1.6% active | GFP signal change (wild-type ribosome), % (no concentration beside the values) | AID 720706 | E. coli WT GFP vs humanized-ribosome RFP mutants, fluorescence, 24 h; hits give low values; DMSO median 0, no signal -100;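 active means significant combined selectivity score with lowered wild-type GFP, culture density cut under 30%, mutant RFP and density less affected; inactive means any of these conditions unmet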
E-selectin induc = induces E-selectin expression in human endothelial cells. activation, % at 7.58 µM. P16581. 260,000 tested, 0.37% active. HUVEC E-selectin immunofluorescence imaging; normalized: neutral wells 0, TNF-alpha wells 100;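 active means mean E-selectin-positive cell signal at least 10% of the positive control, reached in at least 60% of replicates, without over 20% cell loss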
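Read-out basis: % PE-positive cells; Test system: HUVEC primary endothelial cells; Technique: immunofluorescence imaging; Dosing: single-point compound dose.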
C2C12 statin = protects C2C12 myotubes from simvastatin toxicity | ATP luminescence, 48 h; scaled: DMSO 0, geranylgeraniol control 100 | rescue of ATP level, % at 7.49 µM | 330,000 tested, 0.78% active;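 active means mean ATP rescue above about 67%, or every replicate alone reaching that limit, limit read from the data, passing the limit was not always enough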;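 further: myotubes were challenged with 10 µM simvastatin during compound exposure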
FGF22 binding = shifts melting point of recombinant human FGF22 | 340,000 tested, 1.5% active | activity (Tm shift, normalised), % at 9.99 µM | AID 651658 | Q9HCT0 | recombinant FGF22 thermal shift, SYPRO orange fluorescence; percent of sucrose octasulfate shift, DMSO zero;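 active means mean Tm shift, scaled 0 neutral to 100 positive control, at about 1.3% or above, every replicate too, limit read from the data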
Target sequence (Q9HCT0 whole entry, looked up): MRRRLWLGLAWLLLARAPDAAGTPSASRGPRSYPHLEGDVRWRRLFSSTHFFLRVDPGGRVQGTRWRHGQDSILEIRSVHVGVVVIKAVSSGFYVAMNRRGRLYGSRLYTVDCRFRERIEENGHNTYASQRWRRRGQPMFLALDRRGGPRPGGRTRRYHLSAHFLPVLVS
SIRT5 block = inhibitors of human sirtuin-5 desuccinylase. Q9NXA8. inhibition, % at 15 µM. Purified SirT5, succinyl-peptide AMC, trypsin-coupled fluorescence. 330,000 tested, 1.1% active. AID 652115; in the data active means inhibition above about 15%
* marks the source's active call; other numbers are inactive results; / = not tested or not shown; ! = a repeat was not active. This is a sample that favours compounds with a hit; in the whole collection about 4% have one here.

SMILES	FN deposit inh	Ecoli rRNA inh	E-selectin induc	C2C12 statin	FGF22 binding	SIRT5 block
CC(C)Cc1csc(NC(=O)c2ccc(Br)cc2)c1C(=O)O	1	-26*	/	-5	0	-4
C[C@@H]1CN([C@@H](C)CO)C(=O)c2cc(C#CC3CC3)cnc2O[C@@H]1CN(C)C(=O)Nc1ccc(F)cc1	/	1	0	3	0	-1
Cc1sc(NC(=O)Cn2cnnn2)nc1-c1ccc(Cl)cc1	3	-14	/	/	43*	-3
C[C@@H]1CCCCO[C@H](CN(C)C(=O)Nc2ccc(F)cc2)[C@@H](C)CN([C@@H](C)CO)C(=O)c2cc(NC(=O)Nc3ccccc3)ccc2O1	-13	0	0	15	0	11
COc1ccc(S(=O)(=O)Nc2cccc3c2O[C@H](CN(C)C(=O)Nc2cccc4ccccc24)[C@@H](C)CN([C@H](C)CO)C3=O)cc1	2	-2	28*	/	/	/
CC(=O)Nc1ccc2nc(NC(=O)COc3ccccc3)sc2c1	-4	4	-1	-9	0	0
CC(=O)c1ccc2c(c1)C1C=CCC1C(c1ccncc1)N2 (centres undefined)	/	/	/	4	/	/
COc1ccc(-c2ccc3c(c2)[C@@H]2[C@@H](CCN2C(=O)C2CCCCC2)[C@H](CO)N3C)cc1	-7	-7	0	30	-1	7
COc1ccccc1-c1nnc(C2CCN(S(=O)(=O)c3ccccc3[N+](=O)[O-])CC2)o1	-10	-18*	/	7	0	3
Cc1ccc(S(=O)(=O)Nc2ccc3c(c2)C(=O)N([C@H](C)CO)C[C@H](C)[C@@H](CN(C)Cc2ccc(Cl)c(Cl)c2)OCCCC[C@H](C)O3)cc1	-8	-6	/	/	/	28*
C[C@@H]1CN([C@@H](C)CO)C(=O)c2c(c3ccccc3n2C)-c2ccccc2CO[C@@H]1CN(C)Cc1ccccc1C(F)(F)F	-18	1	/	/	0	8
O=C(C[C@@H]1CC[C@H](NC(=O)Nc2ccc(F)cc2)[C@H](CO)O1)NCCN1CCCC1	18	1	0	1	0	2
CC(C)(C)c1ccccc1OCCCCCn1ccnc1	-19	-55*	2	/	44*	-7
CC(C)n1c2ccccc2c2cc([N+](=O)[O-])ccc21	6	5	0	/	0	-1
O=C(Nc1nnc(S(=O)(=O)Cc2ccc(F)cc2)s1)c1ccccc1F	-1	-40*	0	-36	/	2
CCCOc1ccc(CNC(=S)Nc2ccccc2)cc1Cl	4	-56	0	24	40*	0
O=C(C[C@H]1CC[C@H](NC(=O)c2ccccn2)[C@@H](CO)O1)NCc1cc(F)cc(F)c1	-10	0	0	-1	0	3
CO[C@H]1CN(C)C(=O)c2cc(NC(=O)Nc3cc(Cl)cc(Cl)c3)ccc2OC[C@H](C)NC[C@H]1C	32*!	-9	0	-130	/	-5
COc1ccc(NC(=O)N2CC(=O)N3[C@H](C2)[C@H](c2ccc(C#CCC4CCCC4)cc2)[C@@H]3CO)cc1	/	4	-1	/	/	15*
CCc1ccc(CN(C)CCc2ccccn2)cc1	/	10	/	-9	0	21*
CC(C)N1CCN(Cc2ccncc2)CC1CCO (centres undefined)	7	18	/	/	42	-4
Cc1ccc(N2CCN(/N=C/c3sccc3C)CC2)cc1	-2	/	/	140*	/	/
O=C(Nc1ccc2c(c1)[C@H]1C[C@H](CC(=O)N3CCCCC3)O[C@H](CO)[C@H]1O2)NC1CCCC1	6	-1	0	-12	-1	1
COC1(OC)N=C(N)C2(C#N)C(c3ccc(F)cc3)C12C#N (centres undefined)	/	/	/	-10	/	/
N#CC1(NC(=O)CSc2nc3ccc([N+](=O)[O-])cc3s2)CCCCC1	-12	-17*	-2	28	0	7
Cc1cc(NS(=O)(=O)c2ccc(NC(=O)c3cc4c(=O)n5ccccc5nc4s3)cc2)nc(C)n1	3	-2	0	/	0	-4
O=C(C[C@@H]1C[C@@H]2c3cc(NC(=O)Nc4ccccc4F)ccc3O[C@@H]2[C@@H](CO)O1)NCC1CC1	0	0	0	0	0	9
